# Compound activity (PubChem BioAssay)
# p47phox inh – inhibitors of human p47phox binding. inhibition, % at 24.7 µM. p47phox/p22phox peptide binding, fluorescence polarization, 2 h. 0.53% of 220,000 active. AID 1274;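 further: 0% = p47phox with labelled peptide and 100% = labelled peptide alone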
# Wee1 degr inh – blocks degradation of human Wee1 kinase | reporter increase, % at 5 µM | HeLa Luc-Wee1K328M stability, luciferase luminescence; 100% = proteasome inhibitor MG132 effect | 1.2% of 220,000 active;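 active means activation above the mean of all tested compounds plus 3 SD, set per screening run, cut at about 8.8% in these data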;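 further: cells exposed to compound for 20 h before luminescence read; 0% = DMSO alone and 100% = MG132 at 30 µM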
# RBBP9 inhibitor – human RBBP9 hydrolase inhibition. recombinant RBBP9, FP-Rh probe fluorescence polarization. O75884. 0.2% of 220,000 active. inhibition, % at 7.94 µM;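 active means inhibition above the campaign mean of all tested compounds plus 3 SD, cut at about 14% in these data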;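 further: plate controls were DMSO wells with RBBP9 for no effect and wells lacking RBBP9 protein for full effect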
# Target sequence (O75884 whole entry, looked up): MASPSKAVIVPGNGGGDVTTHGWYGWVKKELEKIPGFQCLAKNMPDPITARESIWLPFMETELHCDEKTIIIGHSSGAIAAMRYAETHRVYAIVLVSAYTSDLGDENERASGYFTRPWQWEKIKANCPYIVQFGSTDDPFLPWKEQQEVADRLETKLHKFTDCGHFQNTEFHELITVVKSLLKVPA
#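 System: RBBP9 protein | Quantity: 2.5 µM RBBP9 dispensing solution, before mixing | Reagent: FP-Rh probe, 375 nM dispensing solution | Timing: Enzyme-compound preincubation 30 min, then probe labeling 45 min, 25 °C | Measured by: Fluorescence polarization | Read-out: % inhibition | Replication: One well per compound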
# 14-3-3 Bad inh – disrupts binding of bovine 14-3-3 zeta to phospho-Bad peptide. P63103. TR-FRET 14-3-3zeta/Dy647-pBad peptide displacement, 1 h. inhibition, % at 21.7 µM. 0.71% of 220,000 active. AID 781;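 active means inhibition above about 70%, limit read from the data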;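 further: 0% = full 14-3-3 plus peptide FRET controls and 100% = background without 14-3-3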
# Target sequence (P63103 whole entry, looked up): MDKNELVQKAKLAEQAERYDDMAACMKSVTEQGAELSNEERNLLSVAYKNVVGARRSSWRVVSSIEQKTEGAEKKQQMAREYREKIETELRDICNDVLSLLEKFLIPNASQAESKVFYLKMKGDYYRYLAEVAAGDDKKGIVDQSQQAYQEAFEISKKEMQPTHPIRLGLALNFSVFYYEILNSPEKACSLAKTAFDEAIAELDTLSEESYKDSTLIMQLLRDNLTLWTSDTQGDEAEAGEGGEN
# eIF4E 4G PPI – inhibitors of eIF4E and eIF4G interaction in translation initiation. P63073+Q04637. 0.37% of 220,000 active. AID 782. TR-FRET eIF4E-eIF4GI(517-606) binding, 2 h. inhibition, % at 21.7 µM;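 further: 0% = full FRET control wells and 100% = background wells lacking eIF4GI fragment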
# * = called active by the depositor; . = no result shown; [ ] = dose if it differs, or a comment. An excerpt weighted towards active compounds, which were near 2.8% of everything screened.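 How the source made its calls, unless noted: active means inhibition above about 30% (limit read from the data); inactive means the rest.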
SMILES,p47phox inh,Wee1 degr inh,RBBP9 inhibitor,14-3-3 Bad inh,eIF4E 4G PPI
CCOC(=O)C(=O)N1CCN(c2ccccc2OC)CC1,-1.3,-3.0,4.7,-0.9,1.7
CC(=O)/C(=C\N(C)C)Sc1ccc(Cl)cc1,-2.6,9.1*,6.7,-5.8,-0.3
O=c1c2ccccc2sc2nc(C3CCCCC3)n(Cc3ccco3)c(=O)c12,-7.4,2.1,-20.6,73.4*,-71.1
Cn1c(SCc2cc(=O)[nH]c(C(C)(C)C)n2)nnc1C(F)(F)F,-12.2,2.3,1.8,-22.5,-3.6
CCNCC(O)COCC(O)CNCC (stereo unspecified),-11.9,-1.6,-1.8,3.7,46.0*
CCCc1nn2c(=O)c(C(c3ccc(C)cc3)c3c(O)nc4sc(CCC)nn4c3=O)c(O)nc2s1,148.6*,4.5,-3.9,-0.3,0.2
CCOC(=O)C1CCCN(C(=S)Nc2ccc(OC)cc2)C1 (stereo unspecified),-5.5,-3.5,-8.0,-6.2,-4.3
CCOc1ccc(/C=C2\SC(=O)N(c3ccc(O)cc3)C2=O)cc1OC,-31.2,0.9,-11.0,19.9,-4.1
COCCCNC(=O)c1cccs1,-2.0,1.1,-9.9,-9.7,-8.5
O=C1NC(SCCCF)=N/C1=C/c1ccc(-n2cncn2)cc1,-3.5,-0.5,6.4,-1.7,-2.6
CSc1ccccc1NC(=O)c1ccccc1C,-4.7,1.1,-5.2,-8.0,46.5*
COC(=O)/C(C#N)=C1/C=Cc2ccccc2N1,1.5,-1.4,-11.7,-5.5,-4.6
Cc1csc(SCC(=O)Nc2cccc3nsnc23)n1,143.6*,-1.3,-8.0,-1.9,-2.7
CN(C)C=NC(=O)c1cc(C(=O)c2ccc(Cl)cc2Cl)c[nH]1,15.2,2.8,-0.2,-3.4,1.6
N=C1/C(=C\c2ccc(-c3cccc(C(=O)O)c3)o2)C(=O)N=C2SC=C(c3ccccc3)N12,-38.2,5.8,-5.3,94.4*,64.7*
COC(=O)C1=C(N)Oc2cc(C)n(Cc3cccnc3)c(=O)c2C1c1cccc(OC)c1OC (stereo unspecified),-1.3,9.2*,-7.0,-9.8,-8.2
Cn1nc(C(=O)NC(C)(C)C)c2ccccc21,-9.8,-2.3,-2.3,-8.0,7.9
Cn1cc(CN2CCCC(C(=O)c3cccs3)C2)c(-c2cccc(Cl)c2)n1 (stereo unspecified),-9.8,0.2,-5.8,-12.4,-1.2
CCC1=NN2C(=N)/C(=C\c3cccn3-c3ccc(Br)cc3)C(=O)N=C2S1,42.5*,0.4,-3.1,79.4*,8.9
COCCn1nnnc1C(c1ccccc1OC)N1CCN(c2ccccc2F)CC1 (stereo unspecified),-2.9,-4.2,-6.5,73.8*,9.1
Oc1cc2ccccc2cc1-c1n[nH]c(=S)o1,-9.2,8.9*,6.6,40.2,2.6
O=C(Nc1ccc(-n2nncc2-c2ccco2)cc1)c1cc2ccccc2oc1=O,-1.9,0.0,-9.3,79.3*[fluorescence artefact?],-64.2
O=C(O)CSc1c2c(nc3cc(C(=O)N4CCOCC4)ccc13)CCCC2,-0.8,2.8,-6.7,81.8*,5.3
NC(=O)CCCc1nc(-c2ccccc2Cl)no1,-10.0,10.3*,-2.5,-10.1,-0.2
CN=c1scc(-c2c[nH]c3ccccc23)n1C,-0.5,11.6*,-9.6,-5.3,-2.9
SMILES,p47phox inh,Wee1 degr inh,RBBP9 inhibitor,14-3-3 Bad inh,eIF4E 4G PPI
O=S(=O)(c1ccc(Cl)cc1)c1nc(-c2ccco2)oc1N1CCOCC1,-5.7,1.0,-4.3,76.1*,4.9
COc1cc2c(cc1N/C=C(\C#N)c1nc(-c3ccccc3)cs1)oc1ccccc12,-69.4,1.6,-12.3,86.1*,-4.9
Cc1onc(-c2c(Cl)cccc2Cl)c1C(=O)N1CCN(c2ncccn2)CC1,54.9*,-3.8,0.7,10.7,1.8
C/C(=N\NC(=O)C1COc2ccccc2O1)c1ccc(Cl)s1 (stereo unspecified),-11.1,1.1,-5.1,14.2,0.4
COc1ccc(Cl)cc1NC(=O)CCN1CCN(C)CC1,-1.6,-1.6,-7.9,.,.
COc1ccc(CNC(=O)c2ccc(=O)oc2)cc1OC,5.2,9.4*,-6.7,5.6,-2.0
CS(=O)(=O)c1ccc(C(=O)OCc2nnc(-c3ccc(Cl)cc3)o2)cc1[N+](=O)[O-],-2.8,0.3,-7.6,-10.2,1.1
Cc1ccc(S(=O)(=O)Nc2csc(C)c2C(=O)O)cc1,-19.5,-0.1,-0.6,72.8*,1.8
O=C(CCc1nc2ccccc2s1)Nc1cccnc1,-10.7,-2.2,-7.3,-16.0,7.3
O=C1C(=Cc2cccn2-c2ccccc2)C(=O)c2ccccc21,32.9*,-0.4,-6.2,81.6*[fluorescence artefact?],-9.6
COc1ccc(-c2nn(-c3ccccc3)cc2C(=O)OCC(=O)c2ccc(C)c([N+](=O)[O-])c2)cc1,-21.2,1.7,0.6,-1.7,8.3
O=C(CCn1[nH]c(=O)c2ccccc2c1=O)NCCO,-16.0,-1.9,-11.1,35.8,35.3*
Clc1ccc(-c2ncc3ccccn23)cc1,-12.2,-1.4,-7.5,11.2,7.1
O=C(OCc1nc2ccccc2s1)c1cc2ccccc2oc1=O,-11.2,-3.2,-4.0,33.8,6.6
COc1ccc(CN(C)CCc2ccccn2)cc1OC,-7.2,-0.1,1.9,62.7,0.6
Nc1ccc(Br)c2c1C(=O)c1ccccc1C2=O,36.8*,-2.1,-4.8,6.8,2.3
O=C(Nc1cc(Cl)cc(Cl)c1)C(NCCO)c1ccccc1 (stereo unspecified),2.9,0.2,-5.9,79.6*,-0.5
CCOc1ccc(Cc2noc3c2C(=O)CC(C)(C)C3)cc1OCC,.,1.0,0.0,2.8,2.9
CCN=C1S/C(=C\c2cn(CC)c3ccccc23)C(=O)N1CC,-14.1,1.8,-0.6,-8.3,-15.3
O=S(=O)(Nc1ccccn1)c1ccc(Cl)cc1,-6.5,-0.2,-2.9,-4.7,5.8
C(=N\Nc1ccccc1)/c1ccc(N2CCOCC2)cc1,-3.6,-1.7,-14.3,88.3*[fluorescence artefact?],-2.9
Cc1ccc(NC(=O)C(=O)NCCOc2ccccc2Cl)cc1,17.7,5.5,-5.5,12.5,-4.0
CCOC(=O)c1cnn(-c2ccccc2)c1NC(=O)CN1CCOCC1,-10.0,5.3,-3.4,-1.8,-0.5
CCc1nn(-c2ccccc2)c2c1-c1cc(OC)c(OC)cc1C1(N2)C(=O)Nc2ccccc21 (stereo unspecified),-11.5,1.5,-16.7,-7.0,6.2
Cc1ccn2cc(-c3ccc(Br)cc3)nc2c1,-3.1,1.6,-5.1,3.8,6.5
CC(C)CC(NC(=O)c1ccc(C#CC(C)(C)O)s1)C(=O)O (stereo unspecified),3.1,-4.9,-8.3,7.9,0.9
CCCn1nnc(NC(=O)c2ccc3c(c2)OCO3)n1,-2.7,7.1,-1.5,-0.8,-1.1
CC1Cc2ccccc2N1CC(=O)NCc1ccccc1Cl (stereo unspecified),-3.5,-2.4,-4.5,-11.3,1.2
O=C(CSc1nc2ccccc2s1)NC1CCS(=O)(=O)C1 (stereo unspecified),-7.3,10.9*,-8.9,3.9,4.4
